ChEMBL document CHEMBL1156759, “Identification and optimization of inhibitors of Trypanosomal cysteine proteases: cruzain, rhodesain, and TbCatB” (J Med Chem, 2010)
Calls of active or inactive are those of the source. The calls are words filed in the database; no cut-off is given here.

Tested on: Trypanosoma cruzi
Assay: Antitrypanosomal activity against Trypanosoma cruzi Y trypomastigotes infected in mouse J774 cells at 1 uM after 27 days medium replaced every 48 hrs
Type: functional, organism-based
Conditions: not given
Summary of the method: (§1)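 Irradiated (1000 rad) J774 macrophages plated overnight, infected 2 h with Y strain trypomastigotes, parasites removed, then cultured in RPMI-1640 with compound (n = 3); untreated infected and 10 μM K777 controls per experiment. Medium replaced every 48 h over 27 days; daily phase-contrast microscopy (400×) for free trypomastigotes and host toxicity; cultures kept 14 further days to confirm cure.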
In the case of `N#Cc1nc(Nc2cccc(-c3ccccc3)c2)nc(NC2CCCC2)n1`, the Activity is reported as “inactive”. For `N#Cc1nc(Nc2cc(Cl)cc(Cl)c2)nc(NC2CCCC2)n1`, the Activity was “inactive”. For `N#Cc1nc(Nc2cccc(C(F)(F)F)c2)nc(NC2CCCC2)n1`, the Activity was “inactive”. In the case of `Cc1cccc(Nc2nc(C#N)nc(NC3CCCC3)n2)c1`, the Activity is reported as “inactive”.

Tested on: not listed separately
Assay: Inhibition of recombinant Trypanosoma brucei cathepsin B after 5 mins by spectrofluorimetric analysis
Conditions: not given
Summary of the method: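 Recombinant TbCatB at 258 nM in 100 mM sodium acetate pH 5.5, 5 mM DTT, 0.001% Triton X-100, preincubated with compound in DMSO for 5 min at room temperature. Z-Phe-Arg-AMC 10 μM added to start. Rate of fluorescence rise read at ex 355/em 460 nm; DMSO control wells; IC50 from curve fitting.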
For `N#Cc1nc(Nc2cccc(-c3ccccc3)c2)nc(NC2CCCC2)n1`, the IC50 was greater than 10000 nM. Work on `N#Cc1nc(Nc2cc(Cl)cc(Cl)c2)nc(NC2CCCC2)n1` yielded an IC50 greater than 10000 nM. With `N#Cc1nc(Nc2cccc(C(F)(F)F)c2)nc(NC2CCCC2)n1` the IC50 was greater than 10000 nM. Work on `Cc1cccc(Nc2nc(C#N)nc(NC3CCCC3)n2)c1` yielded an IC50 of 6000 nM.

Tested on: Trypanosoma cruzi
Assay: Antitrypanosomal activity against Trypanosoma cruzi Y trypomastigotes infected in mouse J774 cells at 5 uM after 27 days medium replaced every 48 hrs
Type: functional, organism-based
Conditions: not given
Summary of the method: as §1
With `N#Cc1nc(Nc2cccc(-c3ccccc3)c2)nc(NC2CCCC2)n1` the Activity was “inactive”. With `N#Cc1nc(Nc2cc(Cl)cc(Cl)c2)nc(NC2CCCC2)n1` the Activity was “inactive”. In the case of `N#Cc1nc(Nc2cccc(C(F)(F)F)c2)nc(NC2CCCC2)n1`, the Activity is reported as “inactive”. For `Cc1cccc(Nc2nc(C#N)nc(NC3CCCC3)n2)c1`, the Activity was “inactive”.

Target: T1, Cruzipain (Trypanosoma cruzi, UniProt P25779)
T1 sequence (P25779 whole entry): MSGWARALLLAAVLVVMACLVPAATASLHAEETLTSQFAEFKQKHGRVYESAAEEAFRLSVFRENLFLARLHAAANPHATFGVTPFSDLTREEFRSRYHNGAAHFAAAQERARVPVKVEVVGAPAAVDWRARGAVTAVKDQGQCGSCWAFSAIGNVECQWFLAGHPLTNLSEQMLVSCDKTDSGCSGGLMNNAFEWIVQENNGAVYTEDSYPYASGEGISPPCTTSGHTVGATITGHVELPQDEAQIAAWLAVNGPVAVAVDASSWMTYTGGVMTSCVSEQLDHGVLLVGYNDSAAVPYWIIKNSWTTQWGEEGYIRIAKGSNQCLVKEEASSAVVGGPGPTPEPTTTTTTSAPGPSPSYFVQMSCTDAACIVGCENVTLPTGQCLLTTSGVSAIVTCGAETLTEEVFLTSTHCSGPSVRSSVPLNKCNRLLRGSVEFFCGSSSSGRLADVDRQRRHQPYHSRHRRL
Assay: Inhibition of Trypanosoma cruzi cruzain after 15 mins
Conditions: not given
Summary of the method: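 Cruzain at 1.5 nM final in 100 mM acetate pH 5.5, 5 mM DTT, 0.01% Triton X-100; compounds as serial 2-fold dilutions pin-transferred in DMSO. 15 min room-temperature preincubation, then Z-FR-AMC 2 μM final. Kinetic fluorescence read at ex 340/em 450 nm. Percent inhibition from the first 60 s signal change versus no-enzyme and uninhibited controls (48 wells each).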
In the case of `N#Cc1nc(Nc2cccc(C(F)(F)F)c2)nc(NC2CCCC2)n1`, the IC50 is reported as “Not Active”.

Same assay, conditions: read-out: IC50
Compound `N#Cc1nc(Nc2cccc(-c3ccccc3)c2)nc(NC2CCCC2)n1` has an IC50 of 2240 nM. For `N#Cc1nc(Nc2cc(Cl)cc(Cl)c2)nc(NC2CCCC2)n1`, the IC50 was 398 nM. `Cc1cccc(Nc2nc(C#N)nc(NC3CCCC3)n2)c1` showed an IC50 of 126 nM.

Tested on: J774
Assay: Cytotoxicity against mouse J774 cells at 10 uM
Type: cell-based
Conditions: j774, 10 µM
Summary of the method: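 Irradiated (1000 rad) J774 macrophages plated overnight and infected 2 h with Y strain T. cruzi trypomastigotes. After parasite removal, cultured in RPMI-1640 with compound (n = 3), medium changed every 48 h, for 27 days. Toxicity to host cells (granulation, detachment, death) scored daily by phase-contrast microscopy at 400×.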
For `N#Cc1nc(Nc2cccc(-c3ccccc3)c2)nc(NC2CCCC2)n1`, the Activity was “Toxic”. For `N#Cc1nc(Nc2cc(Cl)cc(Cl)c2)nc(NC2CCCC2)n1`, the Activity was “Toxic”. With `N#Cc1nc(Nc2cccc(C(F)(F)F)c2)nc(NC2CCCC2)n1` the Activity was “Toxic”. For `Cc1cccc(Nc2nc(C#N)nc(NC3CCCC3)n2)c1`, the Activity was “Toxic”.

Target: T1, Cruzipain
Assay: Inhibition of recombinant Trypanosoma cruzi cruzain after 5 mins by spectrofluorimetric analysis
Conditions: not given
Summary of the method: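 Recombinant cruzain at 4 nM (activated procruzain, anion-exchange purified) in 100 mM sodium acetate pH 5.5, 5 mM DTT, 0.001% Triton X-100. Preincubated 5 min at room temperature with compound in DMSO, then Z-Phe-Arg-AMC 10 μM. Fluorescence rate read at ex 355/em 460 nm; DMSO controls; IC50 by curve fitting.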
Work on `N#Cc1nc(Nc2cccc(-c3ccccc3)c2)nc(NC2CCCC2)n1` yielded an IC50 of 50 nM. With `N#Cc1nc(Nc2cc(Cl)cc(Cl)c2)nc(NC2CCCC2)n1` the IC50 was 10 nM. In the case of `N#Cc1nc(Nc2cccc(C(F)(F)F)c2)nc(NC2CCCC2)n1`, the IC50 is reported as 40 nM. `Cc1cccc(Nc2nc(C#N)nc(NC3CCCC3)n2)c1` gave an IC50 of 30 nM.

Tested on: not listed separately
Assay: Inhibition of recombinant Trypanosoma brucei rhodesain after 5 mins by spectrofluorimetric analysis
Conditions: not given
Summary of the method: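 Recombinant rhodesain, 4 nM, preincubated 5 min at room temperature with compound (DMSO) in 100 mM sodium acetate pH 5.5, 5 mM DTT, 0.001% Triton X-100. Reaction started with 10 μM Z-Phe-Arg-AMC; rate of AMC fluorescence increase read at ex 355/em 460 nm. IC50 from curve fitting; DMSO-only wells as positive control.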
With `N#Cc1nc(Nc2cccc(-c3ccccc3)c2)nc(NC2CCCC2)n1` the IC50 was 30 nM. In the case of `N#Cc1nc(Nc2cc(Cl)cc(Cl)c2)nc(NC2CCCC2)n1`, the IC50 is reported as 30 nM. `N#Cc1nc(Nc2cccc(C(F)(F)F)c2)nc(NC2CCCC2)n1` gave an IC50 of 70 nM. `Cc1cccc(Nc2nc(C#N)nc(NC3CCCC3)n2)c1` gave an IC50 of 50 nM.
